High-throughput results from PubChem BioAssay.
HSV replic up: enhancers of HSV replication in host cells, fold increase, host cell viability; HSV replication augmentation in cells; maximum fold increase; 220,000 compounds, 0.005% hits; AID 1956, 2009; in the data active = maximum fold increase above about 1.5; inconclusive = no clear call, values can overlap the other calls; tested in PC3 cells
Mdm2 ligase inh: MDM2-luciferase reporter signal enhancers, primary screen, MDM2 E3 ligase inhibitor project, cell-based, luminescence, 1536-well; signal enhancement, % at 5 µM; AID 1230, 2008; cell-based MDM2 ubiquitination luciferase reporter, 2 h; 0 = plate control, 100 = twice control, blank-subtracted; 210,000 compounds, 0.11% hits;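 active = signal enhancement of 30% or more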;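 also: luminescence tracks abundance of the self-degrading MDM2-luciferase fusion protein; higher signal means inhibition of MDM2 E3 ligase activity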
Target sequence (Q00987 whole entry, looked up, the tested form may be a part): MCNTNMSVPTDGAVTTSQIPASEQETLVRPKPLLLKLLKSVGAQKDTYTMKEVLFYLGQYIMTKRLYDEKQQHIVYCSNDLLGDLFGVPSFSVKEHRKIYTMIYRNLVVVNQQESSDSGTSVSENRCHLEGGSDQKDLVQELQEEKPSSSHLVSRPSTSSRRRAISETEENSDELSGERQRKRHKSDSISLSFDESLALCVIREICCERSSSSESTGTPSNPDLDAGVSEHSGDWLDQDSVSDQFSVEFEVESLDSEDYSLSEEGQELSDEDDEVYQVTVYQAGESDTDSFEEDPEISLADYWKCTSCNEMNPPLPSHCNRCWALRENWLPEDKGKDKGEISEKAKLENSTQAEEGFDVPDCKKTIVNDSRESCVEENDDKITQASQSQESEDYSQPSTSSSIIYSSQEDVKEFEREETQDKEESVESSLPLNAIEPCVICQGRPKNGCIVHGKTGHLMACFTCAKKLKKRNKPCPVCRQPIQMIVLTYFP
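Assay system: stable mammalian line carrying autodegrading MDM2–luciferase fusion reporter; Input: 2000 cells in each well; Compound dosing: single-point 5 µM; Schedule: 2 h compound exposure at 37 °C; Signal: SteadyLite luciferase luminescence after 15 min room-temperature reagent incubation; Evaluation: % luminescence enhancement versus blank-corrected plate control mean; Benchmarks: plate controls and plate blanks.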
zVAD death inh: inhibitors of zVAD-triggered necroptosis, primary screen, L929 cells | viability rescue, % at 10 µM | L929 zVAD necroptosis rescue, ATP luminescence, 24 h; with zVAD 60 µM | 220,000 compounds, 0.38% hits;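 active = activation, scaled between plate controls, above about 75%, limit read from the data; inactive = activation under that limit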;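 also: 0% = zVAD with DMSO and 100% = DMSO alone without zVAD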
TNF necrop inh: inhibitors of TNF-alpha triggered necroptosis, primary screen, cell-based, Jurkat FADD-/-, single concentration; 220,000 compounds, 0.068% hits; activation (protection from cell death), % at 10 µM; Jurkat FADD-/- TNF necroptosis rescue, ATP luminescence, 24 h; 0 = TNF only, 100 = no-TNF cells; AID 463075, 2010;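 active = activation, meaning protection from cell death, of at least 50% relative to plate controls; inactive = activation below 50%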;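 also: necroptosis triggered by 40 ng/mL TNF-alpha added together with compound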
E-sel TNF inh: E-selectin induction blockers in HUVEC – imaging, immunofluorescence, high content, primary screen. HUVEC TNFa-induced E-selectin immunofluorescence. inhibition, % at 2 µM. AID 1246, 2008. 120,000 compounds, 0.71% hits;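 active = inhibition above the batch mean plus 3 SD, and confirmed as a hit on visual image review, cut at about 43% in these data; inconclusive = passes the inhibition cutoff but fails visual image review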;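 also: 0% = TNF-stimulated DMSO wells and 100% = unstimulated control wells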
* marks the source's active call; other numbers are inactive results; i = inactive; ? = inconclusive; . = no result given. Shown are actives, neighbours in structure and some others; about 0.89% of the full set was active somewhere.

SMILES	HSV replic up	Mdm2 ligase inh	zVAD death inh	TNF necrop inh	E-sel TNF inh
COC(=O)C(NC(=O)c1ccccc1)c1ccccc1 (configuration not stated)	i	-18	1	2	60*
Cc1ccc2nc(=O)c(NNc3ccccc3)cnc2c1	i	-6	.	0	1
CSc1cccc(NC(=S)NCCCN2CCN(c3ccc(F)cc3)CC2)c1	i	-7	-1	-3	.
CCN(CC)c1c([N+](=O)[O-])c(=O)n(CC)c2ccccc12	i	2	0	-2	.
CC(C)[C@H]1C=C(C(=O)O)O[C@@H](OCCCCO)C1	i	-1	0	2	.
O=C(NCC1CC1)C1CCCN(S(=O)(=O)c2ccc(-n3cnnn3)cc2)C1 (configuration not stated)	i	2	0	-2	62*
COc1cnc(SC)nc1Nc1ccc(C#N)cc1	i	.	1	-3	.
Cc1ccc(C(=O)NC(C#N)=C(Cl)Cl)cc1	i	-2	62	74*	.
CCOC(=O)c1sc(=S)n(-c2ccccc2)c1N(C(C)=O)C(C)=O	i	31*	1	-1	.
COc1cccc(CNC(=O)CCC2CCCN(C(=O)C3=CC(=O)CC(C)(C)O3)C2)c1 (configuration not stated)	i	-2	1	0	.
COc1cc(C(F)(F)F)nc(-c2ccccn2)n1	i	-5	2	0	.
CCOc1cc(C(=O)Nc2ncn[nH]2)cc(OCC)c1OCC	i	7	1	0	.
CC(NC(=O)c1cc(Br)ccc1Cl)c1ccccc1 (configuration not stated)	i	-21	1	80*	.
O=C(Nc1ccncc1)c1ccccc1-c1ccccc1	i	-4	-2	-4	.
O=C(NCN1C(=O)C2C3C=CC(C3)C2C1=O)Nc1ccccc1O (configuration not stated)	i	-23	-1	0	.
O=C(NCN1C(=O)C2C3C=CC(C3)C2C1=O)Nc1nncs1 (configuration not stated)	i	-5	0	0	100*
CCOC(=O)CCc1nc2ccccc2[nH]c1=O	i	-2	1	1	63*
COc1ccc(-c2csc3ncnc(Oc4cccc5ccc(C)nc45)c23)cc1	i	-8	0	2	89*
CN1CCN(c2ccc(C(=O)NC3CCCCC3)cc2[N+](=O)[O-])CC1	i	-1	28	2	.
COc1ccc(C2C(C#N)=C(SCC(=O)Nc3ccc(C)cc3)NC3=C2C(=O)CC(C)(C)C3)cc1 (configuration not stated)	i	-19	0	-10	66*
CCN(CC)c1ccc(NC(=O)C2CC3CCC2C3)cc1 (configuration not stated)	i	13	36	5	96*
COc1cccc(F)c1C(=O)NC(=O)Nc1ccc2nc(C)oc2c1	i	-6	1	1	.
COc1c(C(=O)NNC(=O)c2ccccc2)csc1Br	i	-6	1	-2	.
C=CCN(c1cccc(C(F)(F)F)c1)S(=O)(=O)c1cccc(C(=O)OCC(=O)NCCC)c1	i	116*	0	2	46
Cc1ccc(NC(=S)N2CCC(c3ccccc3)C2)c(Cl)c1 (configuration not stated)	i	.	0	-1	.
SMILES	HSV replic up	Mdm2 ligase inh	zVAD death inh	TNF necrop inh	E-sel TNF inh
Cc1nn(Cc2ccccc2)c(C)c1NC(=O)CCCn1nc(C)c([N+](=O)[O-])c1C	i	-15	2	1	12
OCC[C@H]1C[C@@H](O)[C@H](O)[C@@]2(CCCO2)O1	i	.	.	.	.
COc1cc(/C=C/C(=O)N2CCN(CC(O)COc3ccccc3)CC2)cc(OC)c1OC (configuration not stated)	i	-13	0	-2	66*
CCN1CCN(Cc2nc3c(c(=O)n(C)c(=O)n3C)n2C(C)C(C)=O)CC1 (configuration not stated)	i	31*	1	0	.
O=C(Nc1ccc(S(=O)(=O)Nc2ncccn2)cc1)c1cccc(S(=O)(=O)N2CCCC2)c1	i	.	0	-1	.
O=S(=O)(Cc1ccccc1)C1CCCCC1O (configuration not stated)	i	-12	0	1	.
Cc1nc(CNC(=O)CC2C(=O)NCCN2Cc2ccoc2)nc2c1CCCC2 (configuration not stated)	i	-10	-1	1	.
O=C(CN1C(=O)c2ccccc2C1=O)NCCOc1ccccc1	i	-7	1	3	.
CCCn1c(SCC(=O)N2c3ccccc3Sc3ccccc32)nc2c1c(=O)n(C)c(=O)n2C	i	-15	-1	-7	65*
Cc1cc(C)nc(S/C=C/C(=O)c2ccc(F)cc2)n1	i	59*	-1	-25	.
O=C(c1cccc(F)c1)N1CCN(S(=O)(=O)c2ccc(C(F)(F)F)cc2)CC1	i	-3	0	-2	83*
O=C(NC(C(=O)c1ccccc1)N1CCOCC1)c1ccccc1 (configuration not stated)	i	-5	-1	1	100*
COc1cc(S(=O)(=O)NC2CCCCC2C)ccc1Cl (configuration not stated)	i	2	0	-1	51*
Cn1c(CNC(=O)c2ccco2)nnc1SCC(=O)Nc1cccc(Br)c1	i	-9	0	0	6
COc1ccc(CC(=O)OCC(=O)Nc2ccc(N3CCOCC3)cc2)cc1	i	-11	1	2	.
O=C(O)CCc1ccc(-c2ccc(Br)cc2)n1CC(=O)O	i	34*	0	-2	-43
CCN1CCN(c2ccc(NC(=O)c3ccc4c(c3)[nH]c(=O)n4Cc3ccc(F)cc3)cc2)CC1	i	.	5	10	.
CCCC(=O)c1cc2c(cc1NC(=O)c1ccccc1F)OCCO2	i	0	2	1	.
Cc1c(C(=O)NC(C)c2ccncc2)oc2ccccc12 (configuration not stated)	i	-14	1	2	100*
COc1ccc(Br)cc1-c1nc(CCl)cs1	i	0	-2	-10	.
O=S(=O)(/C(=C/c1ccc(C(F)(F)F)cc1)c1nc2ccccc2[nH]1)c1ccccc1	i	10	0	-24	99*
CCOC(=O)c1cccc(NC(=O)CSc2nnc(-c3ccoc3C)n2CCOC)c1	i	-12	0	1	100*
COc1ccccc1N1CCN(C(c2ccc(C)cc2)c2nnnn2C(C)C)CC1 (configuration not stated)	i	38*	1	1	.
CCOc1ccc2nc(NC(=O)CCn3cccc3)sc2c1	i	-3	85*	6	12
COc1ccc(OC)c(CCNC(=O)CSc2ccsc2[N+](=O)[O-])c1	i	2	2	1	77*
O=C(NNc1nc2ccc(Cl)cc2s1)c1cc(-c2cccs2)nc2ccccc12	.	.	.	-2	-4
COC(=O)c1cc2oc(C)cc2n1CC(=O)N1CCCc2ccccc21	.	-8	0	0	71*
